We go through 17 compounds from ChEMBL document CHEMBL3421570, “Combinatorial Libraries As a Tool for the Discovery of Novel, Broad-Spectrum Antibacterial Agents Targeting the ESKAPE Pathogens” (J Med Chem, 2015).

Active and inactive are the calls of the source. The rule behind the calls is not given here.

Common to all, as to assay type: functional, organism-based
One experiment relates to Staphylococcus aureus. Description: Antimicrobial activity against Staphylococcus aureus assessed as inhibition of microbial growth at 45 uM after 24 hrs. The essentials: (§1)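 Broth microdilution single-concentration read: overnight cultures diluted 1:1000, compound in DMF (≤2.0%) added, 37°C for 24 h, growth inhibition scored visually by lack of turbidity; triplicate. Gram-positives grown in TSB, Gram-negatives in LB.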

A further experiment concerns Enterobacter cloacae. Kind of experiment: Antimicrobial activity against Enterobacter cloacae assessed as inhibition of microbial growth at 45 uM after 24 hrs. The method, boiled down:
as §1

Another experiment has as its system Klebsiella pneumoniae. Kind of experiment: Antimicrobial activity against Klebsiella pneumoniae assessed as inhibition of microbial growth at 45 uM after 24 hrs. The essentials: as §1
Another experiment relates to Enterococcus faecium. Description: Antimicrobial activity against Enterococcus faecium assessed as inhibition of microbial growth at 45 uM after 24 hrs. The method, boiled down: as §1
Another experiment deals with Pseudomonas aeruginosa. Description: Antimicrobial activity against Pseudomonas aeruginosa assessed as inhibition of microbial growth at 45 uM after 24 hrs. The method, boiled down: as §1
In another experiment the test system is Acinetobacter baumannii. Description: Antimicrobial activity against Acinetobacter baumannii assessed as inhibition of microbial growth at 45 uM after 24 hrs. The method, boiled down: as §1

Turning to `N=C1NC[C@H](CCCCN2C[C@@H](Cc3cccc4ccccc34)N(CCc3ccc(-c4ccccc4)cc3)C2=N)N1CCC12CC3CC(CC(C3)C1)C2`, the “growth inhibition (GI)” value in the experiment with Staphylococcus aureus, in the experiment with Enterobacter cloacae, with Klebsiella pneumoniae, in the experiment with Enterococcus faecium, with Pseudomonas aeruginosa and in the experiment with Acinetobacter baumannii was “inactive” in each case.
Turning to `N=C1NC[C@H](CCCCN2C[C@@H](Cc3cccc4ccccc34)N(CCc3ccc(-c4ccccc4)cc3)C2=N)N1CCc1cccc(C(F)(F)F)c1`, the “growth inhibition (GI)” value in the experiment with Staphylococcus aureus, in the experiment on Enterobacter cloacae, in the experiment with Klebsiella pneumoniae, in the experiment with Enterococcus faecium, in the experiment on Pseudomonas aeruginosa and in the experiment with Acinetobacter baumannii was “Active” each time.
As for `CCCC[C@H]1CN(CCCC[C@H]2CNC(=N)N2CCC23CC4CC(CC(C4)C2)C3)C(=N)N1CCc1ccc(-c2ccccc2)cc1`, the “growth inhibition (GI)” value with Staphylococcus aureus, in the experiment with Enterobacter cloacae, in the experiment with Klebsiella pneumoniae, with Enterococcus faecium, in the experiment with Pseudomonas aeruginosa and with Acinetobacter baumannii was “Active” throughout.
On to `CCCCCCCN1C(=N)N(CCCC[C@H]2CNC(=N)N2CCCCC2CCCCC2)C[C@@H]1CCCC`, for which the “growth inhibition (GI)” value in the experiment on Staphylococcus aureus, in the experiment on Enterobacter cloacae, in the experiment on Klebsiella pneumoniae, in the experiment with Enterococcus faecium, in the experiment on Pseudomonas aeruginosa and with Acinetobacter baumannii was “Active” in each case.
As for `N=C1NC[C@H](CCCCN2C[C@@H](Cc3cccc4ccccc34)N(CCCCC3CCCCC3)C2=N)N1CCC12CC3CC(CC(C3)C1)C2`, the “growth inhibition (GI)” value with Staphylococcus aureus, in the experiment with Enterobacter cloacae, in the experiment with Klebsiella pneumoniae, in the experiment with Enterococcus faecium, in the experiment on Pseudomonas aeruginosa and in the experiment with Acinetobacter baumannii was “inactive” in each case.
Turning to `N=C1NC[C@H](CCCCN2C[C@H](CC3CCCCC3)N(CCCCC3CCCCC3)C2=N)N1CCC12CC3CC(CC(C3)C1)C2`, the “growth inhibition (GI)” value in the experiment with Staphylococcus aureus, in the experiment with Enterobacter cloacae, in the experiment with Klebsiella pneumoniae, with Enterococcus faecium, with Pseudomonas aeruginosa and in the experiment on Acinetobacter baumannii was “Active” each time.
On to `N=C1NC[C@H](CCCCN2C[C@H](CC3CCCCC3)N(CCCCC3CCCCC3)C2=N)N1CCc1cccc(C(F)(F)F)c1`, for which the “growth inhibition (GI)” value in the experiment with Staphylococcus aureus, with Enterobacter cloacae, in the experiment on Klebsiella pneumoniae, with Enterococcus faecium, in the experiment on Pseudomonas aeruginosa and in the experiment with Acinetobacter baumannii was “Active” throughout.
For `CCCC[C@H]1CN(CCCC[C@H]2CNC(=N)N2CCCCC2CCCCC2)C(=N)N1CCCCC1CCCCC1`, the “growth inhibition (GI)” value in the experiment on Staphylococcus aureus, with Enterobacter cloacae, in the experiment on Klebsiella pneumoniae, in the experiment with Enterococcus faecium, in the experiment on Pseudomonas aeruginosa and in the experiment on Acinetobacter baumannii was “Active” each time.
Consider `N=C1NC[C@H](CCCCN2C[C@H](CC3CCCCC3)N(CCc3ccc(-c4ccccc4)cc3)C2=N)N1CCc1cccc(C(F)(F)F)c1`, for which the “growth inhibition (GI)” value with Staphylococcus aureus, in the experiment on Enterobacter cloacae, with Klebsiella pneumoniae, with Enterococcus faecium, in the experiment with Pseudomonas aeruginosa and in the experiment with Acinetobacter baumannii was “Active” in each case.
For `N=C1NC[C@H](CCCCN2C[C@@H](Cc3cccc4ccccc34)N(CCCCC3CCCCC3)C2=N)N1CCCCC1CCCCC1`, the “growth inhibition (GI)” value with Staphylococcus aureus, in the experiment on Enterobacter cloacae, with Klebsiella pneumoniae, in the experiment with Enterococcus faecium, in the experiment with Pseudomonas aeruginosa and in the experiment with Acinetobacter baumannii was “Active” in each case.
For the compound `N=C1NC[C@H](CCCCN2C[C@@H](Cc3cccc4ccccc34)N(CCc3ccc(-c4ccccc4)cc3)C2=N)N1CCCCC1CCCCC1`, the “growth inhibition (GI)” value in the experiment with Staphylococcus aureus, with Enterobacter cloacae, in the experiment with Klebsiella pneumoniae, in the experiment with Enterococcus faecium, in the experiment on Pseudomonas aeruginosa and in the experiment with Acinetobacter baumannii was “Active” throughout.
Take `CCCCCCCN1C(=N)N(CCCC[C@H]2CNC(=N)N2CCC23CC4CC(CC(C4)C2)C3)C[C@@H]1CC1CCCCC1`: the “growth inhibition (GI)” value with Staphylococcus aureus, with Enterobacter cloacae, with Klebsiella pneumoniae, in the experiment with Enterococcus faecium, in the experiment with Pseudomonas aeruginosa and in the experiment with Acinetobacter baumannii was “Active” in each case.
Take `N=C1NC[C@H](CCCCN2C[C@H](CC3CCCCC3)N(CCc3ccc(-c4ccccc4)cc3)C2=N)N1CCC12CC3CC(CC(C3)C1)C2`: the “growth inhibition (GI)” value in the experiment on Staphylococcus aureus, with Enterobacter cloacae, in the experiment with Klebsiella pneumoniae, in the experiment with Enterococcus faecium, with Pseudomonas aeruginosa and with Acinetobacter baumannii was “Active” throughout.
Regarding `CCCCCCCN1C(=N)N(CCCC[C@H]2CNC(=N)N2CCCCC2CCCCC2)C[C@H]1Cc1cccc2ccccc12`, the “growth inhibition (GI)” value in the experiment on Staphylococcus aureus, in the experiment with Enterobacter cloacae, in the experiment on Klebsiella pneumoniae, with Enterococcus faecium, in the experiment with Pseudomonas aeruginosa and with Acinetobacter baumannii was “Active” in each case.
Turning to `CCCC[C@H]1CN(CCCC[C@H]2CNC(=N)N2CCc2cccc(C(F)(F)F)c2)C(=N)N1CCc1ccc(-c2ccccc2)cc1`, the “growth inhibition (GI)” value with Staphylococcus aureus, with Enterobacter cloacae, with Klebsiella pneumoniae, in the experiment on Enterococcus faecium, with Pseudomonas aeruginosa and in the experiment on Acinetobacter baumannii was “Active” each time.
As for `N=C1NC[C@H](CCCCN2C[C@H](CC3CCCCC3)N(CCc3ccc(-c4ccccc4)cc3)C2=N)N1CCCCC1CCCCC1`, the “growth inhibition (GI)” value with Staphylococcus aureus, in the experiment on Enterobacter cloacae, in the experiment on Klebsiella pneumoniae, in the experiment on Enterococcus faecium, in the experiment on Pseudomonas aeruginosa and in the experiment on Acinetobacter baumannii was “Active” in each case.
As to `N=C1NC[C@H](CCCCN2C[C@@H](Cc3cccc4ccccc34)N(CCCCC3CCCCC3)C2=N)N1CCc1cccc(C(F)(F)F)c1`, the “growth inhibition (GI)” value in the experiment on Staphylococcus aureus, in the experiment with Enterobacter cloacae, in the experiment with Klebsiella pneumoniae, in the experiment with Enterococcus faecium, in the experiment with Pseudomonas aeruginosa and with Acinetobacter baumannii was “Active” in each case.
